# Measurements published in ChEMBL document CHEMBL1124690, “Synthesis and antitumor activity of fused tetracyclic quinoline derivatives. 1” (J Med Chem, 1989).
# Calls of active or inactive are those of the source. The rule behind the calls is not given here.
# How the values were obtained:
# [1] = Percent fluorescence of the ethidium bromide-DNA complex
# In short: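 Ethidium displacement: ethidium bromide 3 µM and calf thymus DNA 20 µM in Hepes 2 mM, EDTA 10 µM, NaCl 9.4 mM, pH 7.0; drug 10 µM. Excitation 564 nm filter, emission 595 nm. Fluorescence with drug as % of drug-free control; mean ± SE of three experiments.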
# [2] = Inhibition of KB cell growth in vitro; type: functional, cell-based; conditions: Homo sapiens
# In short: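 KB clonal cells in Eagle's MEM with 10% calf serum, 37 °C, 5% CO2; seeded 2100 cells/cm², medium changed at 24 h, then graded drug 0.3–100 µg/mL for 48 h, duplicate dishes per concentration. Cells trypsinized and counted by Coulter counter; IC50 from log concentration vs growth rate (% of control).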
# [3] = tested on: P388; assay: Median survival time per control mice with leukemia P388 at 400 mg/kg dose injected a dose of 400 mg/kg; type: functional, organism-based; conditions: Mus musculus
# In short: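 CD2F1 mice (six per group) given 10⁶ P388 cells ip; drug in 0.9% NaCl with a drop of Tween 80, ip on days 1 and 5. Activity as % T/C of median survival time, treated vs control.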
# [4] = tested on: P388; assay: Median survival time per control mice with leukemia P388 at 100 mg/kg dose injected intraperitoneally; type: functional, Mus musculus; conditions: route intraperitoneal
# In short: (§1)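 CD2F1 mice (six per group) implanted ip with 10⁶ P388 leukemia cells. Drug dissolved in 0.9% NaCl with a drop of Tween 80, given ip once daily on days 1 and 5. % T/C = median survival time treated/control × 100.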
# [5] = tested on: P388; assay: Median survival time per control mice with leukemia P388 at 12.5 mg/kg dose injected intraperitoneally; type: functional, Mus musculus; conditions: route intraperitoneal; in short: as §1
# [6] = tested on: P388; assay: Median survival time per control mice with leukemia P388 at 200 mg/kg dose injected intraperitoneally; type: functional, Mus musculus; conditions: route intraperitoneal; in short: as §1
# [7] = tested on: P388; assay: Median survival time per control mice with leukemia P388 at 25 mg/kg dose injected intraperitoneally; type: functional, Mus musculus; conditions: route intraperitoneal; in short: as §1
# [8] = tested on: P388; assay: Median survival time per control mice with leukemia P388 at 400 mg/kg dose injected intraperitoneally; type: functional, Mus musculus; conditions: route intraperitoneal; in short: as §1
# [9] = tested on: P388; assay: Median survival time per control mice with leukemia P388 at 50 mg/kg dose injected intraperitoneally; type: functional, Mus musculus; conditions: route intraperitoneal; in short: as §1
# [10] = tested on: DNA topoisomerase II (Bos taurus); assay: Activity of the topoisomerase II dependent DNA cleavage; Active
# [11] = tested on: DNA topoisomerase 1 (Bos taurus); assay: Unwinding of DNA observed in a reaction mixture containing PBR322 DNA dimer, calf thymus DNA topoisomerase I, and the drug; ++ = unwinding was observed at 25 ug/mL
# [12] = tested on: DNA topoisomerase II (Bos taurus); assay: Activity of the topoisomerase II dependent DNA cleavage; (-) = Inactive
# [13] = tested on: DNA topoisomerase II (Bos taurus); assay: Activity of the topoisomerase II dependent DNA cleavage; Inactive
# [14] = tested on: P388; assay: Median survival time per control mice with leukemia P388 at 10 mg/kg dose injected intraperitoneally; type: functional, Mus musculus; conditions: route intraperitoneal; in short: as §1
# [15] = tested on: P388; assay: Median survival time per control mice with leukemia P388 at 20 mg/kg dose injected intraperitoneally; type: functional, Mus musculus; conditions: route intraperitoneal; in short: as §1
# [16] = tested on: P388; assay: Median survival time per control mice with leukemia P388 at 40 mg/kg dose injected intraperitoneally; type: functional, Mus musculus; conditions: route intraperitoneal; in short: as §1
# [17] = tested on: B16; assay: Median survival time per control animal with B16 cells at 12.5 mg/kg dose injected intraperitoneally on day 1,5,8; type: functional, Mus musculus; conditions: route intraperitoneal
# In short: (§2)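 Female-unspecified B6D2F1 mice inoculated ip with 0.5 mL of 10% homogenate (Hank's saline) of subcutaneous B16 melanoma. Drug given ip on days 1, 5 and 8. % T/C = median survival time of treated over control group.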
# [18] = tested on: B16; assay: Median survival time per control animal with B16 cells at 25 mg/kg dose injected intraperitoneally on day 1,5,8; type: functional, Mus musculus; conditions: route intraperitoneal; in short: as §2
# [19] = tested on: B16; assay: Median survival time per control animal with B16 cells at 6.3 mg/kg dose injected intraperitoneally on day 1,5,8; type: functional, Mus musculus; conditions: route intraperitoneal; in short: as §2
# [20] = Median survival time per control animal with colon 38 carcinoma cells at 25 mg/kg dose injected intraperitoneally on day 1,8,15,22; type: functional, Mus musculus; conditions: route intraperitoneal
# In short: (§3)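 Colon 38 inoculated sc as a 1 × 1 × 1 mm³ fragment into B6D2F1 mice; drug dosed ip on days 1, 8, 15 and 22. Result expressed as % T/C of median survival time, treated versus control.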
# [21] = Median survival time per control animal with colon 38 carcinoma cells at 35 mg/kg dose injected intraperitoneally on day 1,8,15,22; type: functional, Mus musculus; conditions: route intraperitoneal; in short: as §3
# [22] = Median survival time per control animal with colon 38 carcinoma cells at 6.3 mg/kg dose injected intraperitoneally on day 1,8,15,22; type: functional, Mus musculus; conditions: route intraperitoneal; in short: as §3
# [23] = tested on: M5076; assay: Median survival time per control animal with M5076 cells at 12.5 mg/kg dose injected intraperitoneally on day 1,5,9; type: functional, Mus musculus; conditions: route intraperitoneal
# In short: (§4)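 B6D2F1 mice inoculated ip with 10⁶ M5076 fibrosarcoma cells; drug given ip on days 1, 5 and 9. Activity read as % T/C, ratio of median survival time of treated to control group.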
# [24] = tested on: M5076; assay: Median survival time per control animal with M5076 cells at 25 mg/kg dose injected intraperitoneally on day 1,5,9; type: functional, Mus musculus; conditions: route intraperitoneal; in short: as §4
# [25] = tested on: M5076; assay: Median survival time per control animal with M5076 cells at 3.1 mg/kg dose injected intraperitoneally on day 1,5,9; type: functional, Mus musculus; conditions: route intraperitoneal; in short: as §4
# [26] = tested on: M5076; assay: Median survival time per control animal with M5076 cells at 50 mg/kg dose injected intraperitoneally on day 1,5,9; type: functional, Mus musculus; conditions: route intraperitoneal; in short: as §4
# [27] = tested on: M5076; assay: Median survival time per control animal with M5076 cells at 6.3 mg/kg dose injected intraperitoneally on day 1,5,9; type: functional, Mus musculus; conditions: route intraperitoneal; in short: as §4
# [28] = Median survival time per control animal with colon 38 carcinoma cells at 12.5 mg/kg dose injected intraperitoneally on day 1,8,15,22; type: functional, Mus musculus; conditions: route intraperitoneal; in short: as §3
# [29] = tested on: DNA topoisomerase 1 (Bos taurus); assay: Unwinding of DNA observed in a reaction mixture containing PBR322 DNA dimer, calf thymus DNA topoisomerase I, and the drug; + = unwinding was observed at 100 ug/mL
Structure (SMILES),Fluoroscence [1],IC50 [2],T/C [3],T/C [5],T/C [7],T/C [9],other results
COc1cc(NS(C)(=O)=O)ccc1Nc1c2ccccc2nc2c1sc1ccccc12,79.3%,< 0.3 µg/mL,,138%,170%,170%,T/C [4]: 166%; T/C [6]: 238%; T/C [8]: 252%; Activity [10]: Active; Unwinding [11]: unwinding was observed at 25 ug/mL
CN(C)CCCNc1c2c(nc3ccccc13)-c1ccccc1C2,5.45%,< 0.3 µg/mL,,110%,88%,101%,Activity [12]: inactive
CN(C)CCCNc1c2c(nc3ccccc13)CCCC2,82%,1.3 µg/mL,inactive,,,,
COc1cc(NS(C)(=O)=O)ccc1Nc1c2ccccc2nc2ccccc12 [AMSACRINE],63.7%,< 0.3 µg/mL,,,,,T/C [14]: 174%; T/C [15]: 198%; T/C [16]: 223%
COc1cc(NS(C)(=O)=O)ccc1Nc1c2c(nc3ccccc13)-c1ccccc1C2,67.6%,< 0.3 µg/mL,,166%,217%,240%,T/C [17]: 223%; T/C [18]: 211%; T/C [19]: 184%; T/C [20]: 138%; T/C [21]: 150%; T/C [22]: 111%; T/C [23]: 184%; T/C [24]: 111%; T/C [25]: 193%; T/C [26]: 92%; T/C [27]: 158%; T/C [4]: 80%; T/C [6]: 60%; T/C [8]: 0%; T/C [28]: 133%; Activity [10]: Active
CN(C)CCCNc1c2c(nc3ccccc13)CCN(C)C2,,14 µg/mL,inactive,,,,
COc1cc(NS(C)(=O)=O)ccc1Nc1c2ccccc2nc2c1oc1ccccc12,81.4%,< 0.3 µg/mL,,117%,125%,159%,T/C [4]: 138%; T/C [6]: 168%; T/C [8]: 248%; Activity [10]: Active; Unwinding [29]: unwinding was observed at 100 ug/mL

# More lines, main results first:
Fluoroscence [1],Structure (SMILES),IC50 [2],T/C [3],T/C [5],T/C [7],T/C [9],other results
93.6%,COc1cc(NS(C)(=O)=O)ccc1Nc1c2ccccc2nc2c3ccccc3n(C)c12,3.6 µg/mL,inactive,,,,
106%,COc1cc(NS(C)(=O)=O)ccc1Nc1c2c(nc3ccccc13)CCSC2,46 µg/mL,inactive,,,,
93.3%,COc1cc(NS(C)(=O)=O)ccc1Nc1c2c(nc3ccccc13)CCCC2,41 µg/mL,inactive,,,,Activity [13]: inactive
95.3%,COc1cc(NS(C)(=O)=O)ccc1Nc1c2c(nc3ccccc13)-c1ccccc1C2C (centres undefined),15 µg/mL,inactive,,,,Activity [13]: inactive
104%,COc1cc(NS(C)(=O)=O)ccc1Nc1c2c(nc3ccccc13)CCN(C)C2,> 100 µg/mL,inactive,,,,
